CHO parental Ca: ATP-evoked calcium signal inhibitors, parental CHO, primary screen, counter-screen for OX1R antagonist project, cell-based, fluorescence, Fluo-8 calcium dye; parental CHO-K1, ATP-induced calcium, Fluo-8 fluorescence; AID 463079, 2010; 330,000 compounds, 0.63% hits; inhibition, % at 5.6 µM;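 active means inhibition above that plate's mean sample inhibition plus 3 SD, cut at about 26% in these data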;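 further: 0% = ATP-challenged DMSO wells and 100% = DMSO wells without ATP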
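Test system: parental CHO cells; detection: calcium-sensitive Fluo-8 fluorescence; evaluation: percent inhibition of calcium signal; also added: ATP as calcium-mobilizing challenge; repeats: one well per compound; control set: ATP-challenged DMSO wells low, unchallenged DMSO wells high; compound: single nominal dose of 5.6 µM per compound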
OX1R antag-1: OX1R (HCRTR1) antagonists, primary screen, fluorescence, CHO/OX1R cells, Fluo-8 calcium, orexin A; Orexin/Hypocretin receptor type 1 (Homo sapiens), O43613; Fluo-8 calcium fluorescence; inhibition, % at 5 µM; 330,000 compounds, 0.43% hits;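 active means inhibition above its plate's threshold, mean inhibition of all tested compounds on the plate plus 3 SD, cut at about 37% in these data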;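 further: 0% = orexin A challenge wells and 100% = SB-334867-A antagonist wells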
Target sequence (O43613 whole entry, looked up): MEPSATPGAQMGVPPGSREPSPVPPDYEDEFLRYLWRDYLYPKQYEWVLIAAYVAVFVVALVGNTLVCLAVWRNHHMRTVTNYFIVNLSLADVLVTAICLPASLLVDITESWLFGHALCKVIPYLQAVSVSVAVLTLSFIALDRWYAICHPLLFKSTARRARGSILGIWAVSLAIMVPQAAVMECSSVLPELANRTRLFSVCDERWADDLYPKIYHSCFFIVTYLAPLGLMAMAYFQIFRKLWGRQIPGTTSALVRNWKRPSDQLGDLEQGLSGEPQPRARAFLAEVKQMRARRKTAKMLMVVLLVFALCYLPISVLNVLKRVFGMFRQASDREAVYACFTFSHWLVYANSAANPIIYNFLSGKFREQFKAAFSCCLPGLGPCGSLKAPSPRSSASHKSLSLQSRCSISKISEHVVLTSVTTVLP
TAAR1 agonist: human TAAR1 agonists, primary screen, Fluo-8 calcium fluorescence, CHO RD-HGA16 cells; 360,000 compounds, 0.99% hits; activation, % at 3 µM; vehicle wells 0%, saturating PEA agonist 100%; Trace amine-associated receptor 1 (Homo sapiens), Q96RJ0;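 active means activation above the mean activation of all test compounds in the run plus 3 SD, cut at about 38% in these data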
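Assay system – CHO-derived RD-HGA16 cells with stable Gα16 and human TAAR1 · Compound dosing – one-point dosing at 3 µM (nominal) · Incubation – 17-24 h seeding, 75 min 37 °C dye, 30 min RT · Measured by – kinetic Fluo-8 calcium fluorescence · Control set – DMSO vehicle as 0%, PEA at EC100 as 100% · Repeats – single well for each compound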
TAAR1 antag: human TAAR1 antagonists, primary screen, Fluo-8 calcium fluorescence, CHO RD-HGA16 cells; 360,000 compounds, 1.5% hits; Trace amine-associated receptor 1 (Homo sapiens), Q96RJ0; inhibition, % at 3 µM; antagonist; AID 624466, 2012;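 active means inhibition above a per-plate cutoff, the mean inhibition of test compounds on that plate plus 3 SD, cut at about 49% in these data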;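 further: 0% = DMSO plus EC80 beta-PEA response and 100% = DMSO alone without agonist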
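Material: CHO RD-HGA16 cells bearing hTAAR1; compound dosing: one-point dosing, 3 µM nominal final; schedule: dye loading 75 min at 37 °C, then 30 min room temperature; measured by: calcium fluorescence with Fluo-8; control set: vehicle and agonist controls; replication: n of 1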
NTR1 agonist: agonists of human NTR1, primary screen, imaging, U2OS cells, beta-arrestin-GFP, high content. NTR1-U2OS beta-arrestin-GFP spot imaging, agonist mode. activation, % at 20 µM. 330,000 compounds, 0.17% hits;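 active means activation at or above 40% of the spot to cytoplasm intensity ratio, with at least 20 cells analyzed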;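 further: 0% = DMSO without peptide and 100% = 100 nM NTR1 peptide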
OX1R antag-2: antagonists of human orexin 1 receptor (OX1R); Orexin/Hypocretin receptor type 1 (Homo sapiens), O43613; OX1R-expressing cells, FRET antagonist read-out; inhibition, % at 6.6 µM; 330,000 compounds, 1.8% hits; AID 485270, 2010; in the data active means inhibition mostly above about 38%, no sharp cut-off; inactive means mostly below about 40%;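 further: 0% = agonist challenge alone and 100% = reference antagonist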
Numbers without * were called inactive. Only some compounds are listed: those with a hit (about 4% of all), similar ones and a draw of the others.

Results for C#CCN1C(=O)S/C(=C/C=C/c2ccc(N(C)C)cc2)C1=O ?
CHO parental Ca: 72*; OX1R antag-1: 79*; TAAR1 agonist: 24; TAAR1 antag: 34; OX1R antag-2: 21

What do the screens show for `CN(C)c1ccc(/C=C(\NC(=O)c2ccccc2)C(=O)NCCCn2ccnc2)cc1`?
CHO parental Ca: -5; OX1R antag-1: -1; TAAR1 agonist: -1; TAAR1 antag: 19; NTR1 agonist: -1; OX1R antag-2: 40*

What do the screens show for `Cc1cc2c(c(C)c1Cl)C(c1ccc3c(c1)OCO3)CC(=O)O2` (stereo not drawn)?
CHO parental Ca: 9; OX1R antag-1: 6; TAAR1 agonist: 6; TAAR1 antag: 38; NTR1 agonist: 7; OX1R antag-2: 14

What do the screens show for `Cc1ccc(C)c(S(=O)(=O)N2CCCCC2CCNC(=O)C(=O)NCc2ccccc2)c1` (stereo not drawn)?
CHO parental Ca: -20; OX1R antag-1: -22; TAAR1 agonist: -1; TAAR1 antag: 9; NTR1 agonist: 1; OX1R antag-2: 38

What do the screens show for `CC(=O)Nc1ccc(S(=O)(=O)N2CCN=C2SCc2ccc([N+](=O)[O-])cc2)cc1`?
CHO parental Ca: 33*; OX1R antag-1: 9; TAAR1 agonist: 12; TAAR1 antag: 26; NTR1 agonist: 2; OX1R antag-2: 22

How did CCN(CC)c1ccc(S(=O)(=O)N2CCOCC2)cc1NC(=O)COC(=O)/C=C/c1ccco1 do in these assays?
TAAR1 agonist: 10; TAAR1 antag: 54*

Results for O=C(COc1ccc(-n2cnnn2)cc1)Nc1ccc(F)c(F)c1F ?
CHO parental Ca: 30*; OX1R antag-1: -73; TAAR1 agonist: 8; TAAR1 antag: 18; NTR1 agonist: -2; OX1R antag-2: 2

How did COC(=O)C1=C(C)N(C)C(=NCc2ccc(OC)cc2)NC1c1ccc(F)cc1 (stereo not drawn) do in these assays?
TAAR1 agonist: 0; TAAR1 antag: 2

How did CCCCN=C1CC(C)(C)CC(=O)/C1=C(/O)CCCN1C(=O)c2ccccc2C1=O do in these assays?
CHO parental Ca: -30; OX1R antag-1: -19; TAAR1 agonist: -2; TAAR1 antag: -17; NTR1 agonist: 1; OX1R antag-2: 24

How did Cc1ccc(S(=O)(=O)Nc2cccc3cccnc23)cc1 do in these assays?
CHO parental Ca: 42*; OX1R antag-1: 27; TAAR1 agonist: 5; TAAR1 antag: 27; NTR1 agonist: 13; OX1R antag-2: 19

Results for C=CC[C@@H](CC(=O)N(CCO)Cc1ccccc1)C(=O)N[C@H](COC(=O)[C@@H](CC=C)Cc1ccc(F)cc1)Cc1c[nH]c2ccccc12 ?
CHO parental Ca: 12; OX1R antag-1: 44; TAAR1 agonist: 14; TAAR1 antag: 59*; NTR1 agonist: 12; OX1R antag-2: -1

What do the screens show for `CCOC(=O)C1=C(C2=CCCCC2)c2ccc(OC)cc2N(S(=O)(=O)C(F)(F)F)C1C(=O)OCC` (stereo not drawn)?
CHO parental Ca: -41; OX1R antag-1: -24; NTR1 agonist: 3; OX1R antag-2: 10

How did Cc1ccc(C(=O)Nc2cccnc2)cc1S(=O)(=O)N1CCOCC1 do in these assays?
CHO parental Ca: -7; OX1R antag-1: -28; TAAR1 agonist: 5; TAAR1 antag: -12; NTR1 agonist: -2; OX1R antag-2: 3

How did Cc1[nH][nH]c(=O)c1C(c1ccc(-c2ccc(F)cc2)o1)c1c(C)[nH][nH]c1=O do in these assays?
CHO parental Ca: -7; OX1R antag-1: -10; TAAR1 agonist: 2; TAAR1 antag: -10; NTR1 agonist: 9; OX1R antag-2: 18

Results for CC(=O)C1=C(C)N(Cc2ccc(F)cc2)C(=S)NC1c1cccc(F)c1 (stereo not drawn) ?
TAAR1 agonist: -1; TAAR1 antag: 34

Results for COc1ccc(COc2cc(-c3cccc(OC)c3)nc3ccc(NC(=O)c4ccc(C)cc4)cc23)cc1 ?
CHO parental Ca: 8; OX1R antag-1: 6; TAAR1 agonist: 7; TAAR1 antag: 47; NTR1 agonist: 1; OX1R antag-2: 17

How did CC1CCN(C(=O)c2ncn3c2C(=O)NC[C@H]3C)CC1 do in these assays?
TAAR1 agonist: 1; TAAR1 antag: -10

How did Cc1cccn2c(CNCCc3ccco3)c(C(=O)N3CCOCC3)nc12 do in these assays?
TAAR1 agonist: 43*; TAAR1 antag: 18; NTR1 agonist: 1

What do the screens show for `CSCC(=O)NC1CCCc2c1cnn2-c1ccc(C)c(C)c1` (stereo not drawn)?
CHO parental Ca: -8; OX1R antag-1: -16; TAAR1 agonist: 0; TAAR1 antag: -16; NTR1 agonist: 5; OX1R antag-2: -1

How did C[C@]12Cc3ccccc3C1CC1=N[C@@H](c3ccc(C(F)(F)F)cc3)O[C@@]13C[C@@H]2C(=O)N3Cc1ccncc1 (stereo partly drawn) do in these assays?
TAAR1 agonist: 6; TAAR1 antag: 41

Results for COc1ccc(C(=O)N2CCN(c3nc4cc(C)ccc4cc3C#N)CC2)c(OC)c1 ?
CHO parental Ca: -26; OX1R antag-1: -20; TAAR1 agonist: 11; TAAR1 antag: 35; NTR1 agonist: 0; OX1R antag-2: 20

How did Cc1[nH]c2ccccc2c1CCNC(=O)c1ccc2c(c1[N+](=O)[O-])C(=O)c1ccccc1C2=O do in these assays?
CHO parental Ca: -6; OX1R antag-1: -8; TAAR1 agonist: -3; TAAR1 antag: 12; NTR1 agonist: 4; OX1R antag-2: 71*

Results for CC(OC(=O)c1cc(-c2cccnc2)nc2ccccc12)C(=O)Nc1ccc2ccccc2c1 (stereo not drawn) ?
CHO parental Ca: -25; OX1R antag-1: -22; TAAR1 agonist: 9; TAAR1 antag: 51*; NTR1 agonist: 13; OX1R antag-2: 20

What do the screens show for `CCOC(=O)C1CCCN(C/C=C/c2ccccc2)C1` (stereo not drawn)?
TAAR1 agonist: 0; TAAR1 antag: -17; NTR1 agonist: -1

Results for Cc1ccc(S(=O)(=O)N2[C@@H](c3ccccc3F)C(C(=O)O)=CC[C@H]2c2ccc3c(c2)OCO3)cc1 ?
CHO parental Ca: -7; OX1R antag-1: -4; TAAR1 agonist: 12; TAAR1 antag: 8; NTR1 agonist: 2; OX1R antag-2: 47*

Results for COc1ccc(CCNC(=O)c2ccccc2NC(=O)CN2CCN(c3ccccc3O)CC2)cc1 ?
TAAR1 agonist: 14; TAAR1 antag: 64*; NTR1 agonist: 5

Results for Cc1ccc(C)c(S(=O)(=O)N2CCCOC2CNC(=O)C(=O)NCCc2ccco2)c1 (stereo not drawn) ?
CHO parental Ca: -24; OX1R antag-1: 8; TAAR1 agonist: 2; TAAR1 antag: -4; NTR1 agonist: 1; OX1R antag-2: 63*
